Rows were chosen to be rich in hits. Some 4.8% of all compounds tested hit in one or more screens of this group.
UPR CHOP act: activators of apoptotic arm of unfolded protein response (CHOP). 0.34% of 330,000 active. CHO-CHOP luciferase reporter, UPR activation, luminescence; percent of tunicamycin response over DMSO baseline. activation, % at 10 µM;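 active = at 10 µM dose, activation of 40% or more, normalized to positive control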
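Assay system: CHO cells with stable CHOP pathway luciferase reporter; Buffer or medium: F12 plus 10% serum; Times: 16-18 h cell attachment, then 6 h compound exposure, 37 °C; Signal: luciferase luminescence; Read-out basis: percent activation relative to tunicamycin control; Control set: tunicamycin high control, DMSO low control.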
CSC inhib: blocks cancer stem cells | cancer stem cell-like cells viability, luminescence | inhibition, % at 7.5 µM | 1.1% of 300,000 active; in the data active = inhibition above about 75%; tested in HMLE shEcad cells
Mdm2 MdmX PPI: human Mdm2/MdmX binding inhibition; O15151+Q00987; SaOS-2 split-luciferase Mdm2/MdmX complementation, luminescence; inhibition, % at 8 µM; 3% of 330,000 active;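 active = inhibition of at least 50% at 8 µM in the primary screen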
Beta cell apopt: blocks beta cell apoptosis; INS-1E cytokine-induced death, ATP luminescence, 48 h; percent of positive-control rescue, neutral wells zero; protection from apoptosis, % (no concentration beside the values); 0.8% of 300,000 active; AID 435005;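 active = Every replicate reaches about 75%, or at least half do and their mean reaches it too, limit read from the data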;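 note: higher means more ATP so stronger rescue from cytokine killing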
SKKanGAS inh: blocks kanamycin growth of S. pyogenes SKKanGAS strain. BacTiter-Glo, 6 h. inhibition, % at 7.5 µM. 1.3% of 300,000 active;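 active = mean replicate score, as percent of positive control median, at least 50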;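 note: strain carries kanamycin resistance gene driven by streptokinase promoter and grows in 40 µg/ml kanamycin; loss of luminescence reflects streptokinase promoter inhibition or plain growth inhibition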
XBP1 UPR activ: adaptive UPR (XBP1) activation. CHO-XBP1 luciferase reporter, IRE1-XBP1 UPR activation, luminescence; percent of tunicamycin response, DMSO as zero. activation, % at 20 µM. 0.33% of 330,000 active. AID 463104;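 active = versus positive control, 20 µM dose yields 30% or more activation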
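Material – CHO cell line with stable XBP1 luciferase reporter · Buffer or medium – F12 plus 10% FBS · Compound – single point, 20 µM final compound, 1% DMSO · Schedule – 16-18 h cell attachment at 37 °C, then 6 h compound exposure · Signal – Steady-Glo luminescence read · Benchmarks – high control tunicamycin 10 µg/mL final, low control DMSO vehicle only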
Each line names hits and unclear results; the compound was inactive in the other large screens.

Cc1cc(O)cc(C)c1NS(=O)(=O)c1ccc2ccccc2c1	none
Cc1ccc(N2CCN(C(=O)c3ccccc3)CC2)c(C)c1	none
COc1cc(/C=N/NC(N)=S)ccc1OC(=O)c1ccc(C)cc1	none
CCOC(=O)c1cnc2ccc(OC)cc2c1NCc1ccccc1	none (no result: CSC inhib)
CC(=O)C1=C(C)OC(N)=C(C#N)C1c1cc2cccc(C)c2nc1Cl (stereo not given)	none
CC(=O)NC1=NC(=O)/C(=C/c2cc(C)n(-c3ccc(NC(C)=O)cc3)c2C)S1	SKKanGAS inh 78.8 (no result: CSC inhib)
Cc1nonc1C(=O)N/N=C/c1ccc(O)cc1O	none
CCc1ccc(NC(=S)N2CCC(NC(=O)c3ccccc3OC)CC2)cc1	none
O=C1NC(=Nc2ccc(Cl)cc2)SC1Cc1cc(Cl)ccc1Cl (stereo not given)	SKKanGAS inh 82 (no result: CSC inhib, Beta cell apopt)
CCNS(=O)(=O)c1ccc(CCC(=O)N2CCN(c3ccccc3)CC2)cc1	none
CCOC(=O)c1cc(CC)sc1NC(=O)CN1CCN(C(=O)c2ccco2)CC1	none
Cc1ccc(C(=O)/C=C/c2cc(C#N)n(C)c2C)cc1	none
Cc1cccc(NC(=O)C2CC3CCC2C3)c1C (stereo not given)	none
COc1cccc(C2C3=C(N=c4s/c(=C\c5ccc(OCC(=O)O)cc5)c(=O)n42)c2ccccc2CC3)c1 (stereo not given)	SKKanGAS inh 102
O=C(NNC(=S)NC(=O)c1ccccc1[N+](=O)[O-])c1ccc(Cl)cc1Cl	none
Cc1ccc2oc(-c3ccc(NC(=O)CC(C)C)cc3)nc2c1	none
CC1CC(C)CN(C(=O)CN(C)S(=O)(=O)c2ccc3c(c2)c(=O)n(C)c(=O)n3C)C1 (stereo not given)	none
COc1ccc(Br)cc1/C=C/C(=O)Nc1ccc2ccccc2c1	CSC inhib 77
CCOC(=O)c1cc(-c2ccc3c(c2)OCCO3)nc2c1c(C)nn2CCC#N	SKKanGAS inh 81
Cc1cccc(-n2[nH]c3c4c(ccc3c2=O)C(=O)c2ccccc2C4=O)c1	SKKanGAS inh 80
COc1ccc(S(=O)(=O)N2CCOCC2)cc1C(=O)N(C)Cc1ccco1	none (no result: SKKanGAS inh)
CCN(CC(=O)Nc1ccc(NC(C)=O)cc1)C(=O)CCCc1c[nH]c2ccccc12	none (no result: SKKanGAS inh)
Cc1cccc(N=Nc2c(N)n[nH]c2-c2ccc(Cl)cc2)c1	none (no result: CSC inhib)
COc1ccc(NC(=O)c2cccc([N+](=O)[O-])c2)cc1	none
Fc1ccc(-c2cc(-c3nnc4n3CCCCC4)c3ccccc3n2)cc1	Beta cell apopt 97
CCOc1ccc(C(c2c(NC(=O)c3ccccc3)sc(C)c2C)N2CCN(CCO)CC2)cc1 (stereo not given)	none
O=C(Nc1ccccc1C(=O)O)c1cccc(NC(=O)c2ccc(Br)o2)c1	SKKanGAS inh 83.2
CC(C)C1OC2c3cccc4cccc(c34)C2N1c1ccccc1 (stereo not given)	SKKanGAS inh 80
CC(=O)Nc1ccc(S(=O)(=O)NCCCc2ccccc2)cc1	none (no result: CSC inhib, Beta cell apopt)
O=C(NCCO)c1c(O)c2cccc3c2n(c1=O)CC3	none
N#Cc1c(NC(=O)c2ccccc2Cl)n(Cc2ccccc2)c2nc3ccccc3nc12	CSC inhib 112, Beta cell apopt 106 (no result: UPR CHOP act, Mdm2 MdmX PPI, SKKanGAS inh, XBP1 UPR activ)
Cc1ccc(Oc2nc(CN3CCOCC3)nc3sc4c(c23)CCC(C)C4)cc1C (stereo not given)	CSC inhib 120
O=C(NC(=S)NNC(=O)c1ccccc1O)c1ccc(F)cc1	SKKanGAS inh 81
O=C(CNC(=O)c1ccc(Cl)cc1Cl)OCCCn1c(=O)[nH]c2ccccc21	none
O=C(Nc1cccc(Cl)c1)Nc1sccc1-c1nc2ccccc2s1	CSC inhib 76.0
COc1c(CC=C(C)C)cc(C2CC(=O)c3c(O)cc(O)cc3O2)c(CC=C(C)C)c1O (stereo not given)	SKKanGAS inh 109
Cc1nn(-c2ccccc2)c(C)c1/C=N/NC(=O)c1cc(-c2cccc3ccccc23)n[nH]1	SKKanGAS inh 51
C/C(=N\NC(=O)CNC(=O)c1ccccc1Br)c1ccco1	none
